This is an account of results in ChEMBL document CHEMBL1154645, “Aza-peptidyl Michael acceptor and epoxide inhibitors--potent and selective inhibitors of Schistosoma mansoni and Ixodes ricinus legumains (asparaginyl endopeptidases)” (J Med Chem, 2009).

Assay [1] in a line: Inhibition of Schistosoma mansoni asparaginyl endopeptidase. Put shortly: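 Recombinant S. mansoni legumain zymogen expressed in Pichia pastoris and activated before use. Assay buffer was 0.1 M citrate-phosphate with 4 mM DTT at pH 6.8, with under 1% DMSO. The substrate was Cbz-Ala-Ala-[…]-AMC at a final 10 μM, and activity was read as AMC release.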
A further assay has as its target T1, Legumain-like protease (Ixodes ricinus, UniProt Q6PRC7).
T1 sequence (Q6PRC7 whole entry): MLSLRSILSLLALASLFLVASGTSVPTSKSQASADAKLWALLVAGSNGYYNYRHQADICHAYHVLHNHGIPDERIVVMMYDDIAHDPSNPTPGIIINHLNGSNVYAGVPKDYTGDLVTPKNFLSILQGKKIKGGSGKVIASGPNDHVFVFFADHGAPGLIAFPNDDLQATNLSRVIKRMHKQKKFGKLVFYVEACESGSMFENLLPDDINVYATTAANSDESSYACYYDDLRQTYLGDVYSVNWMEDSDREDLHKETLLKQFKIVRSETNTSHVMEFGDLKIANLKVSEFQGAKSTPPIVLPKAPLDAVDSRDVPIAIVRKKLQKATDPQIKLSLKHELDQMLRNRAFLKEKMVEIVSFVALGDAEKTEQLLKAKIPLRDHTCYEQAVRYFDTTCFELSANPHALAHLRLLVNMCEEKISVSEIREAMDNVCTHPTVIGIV
Kind of assay: Inhibition of Ixodes ricinus asparaginyl endopeptidases. Put shortly: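 Recombinant I. ricinus legumain zymogen expressed in Pichia pastoris, then activated. Substrate: Cbz-Ala-Ala-[…]-AMC at 10 μM final, with fluorogenic AMC release as the read-out.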

The structures appear in SMILES notation.

Broadly, the IC50 is the concentration that inhibits the measured activity by half.

With `CCOC(=O)/C=C/C(=O)N(CC(N)=O)NC(=O)[C@H](C)NC(=O)[C@@H](C)NC(=O)N1CCNCC1`, the IC50 amounted to 300 nM in assay [1] (read-out: IC50) and 8.5 nM on Legumain-like protease (read-out: IC50).
For the compound `C[C@H](NC(=O)[C@@H](C)NC(=O)N1CCCCC1)C(=O)NN(CC(N)=O)C(=O)/C=C/C(=O)NCCc1ccccc1`, the IC50 in assay [1] (read-out: IC50) stood at 750 nM; on Legumain-like protease (read-out: IC50), 400 nM.
For `CC(C)[C@H](NC(=O)[C@@H](C)NC(=O)OCc1ccccc1)C(=O)NN(CC(N)=O)C(=O)/C=C/C(=O)NCc1cccc2ccccc12`, in that order: 1050 nM and 350 nM.
Regarding `C[C@H](NC(=O)N1CCOCC1)C(=O)NN(CC(N)=O)C(=O)CCc1ccccc1`, the half-maximal inhibitory concentration (IC50) entry (in assay [1]; against Legumain-like protease) was “Not Active” throughout.
Regarding `C[C@H](NC(=O)[C@H](C)NC(=O)N1CCCCC1)C(=O)NN(CC(N)=O)C(=O)/C=C/C(=O)N(Cc1cccc2ccccc12)Cc1cccc2ccccc12` (relative stereo), the 50% inhibitory concentration (IC50) is 57 nM in assay [1] (read-out: IC50) and 8 nM on Legumain-like protease (read-out: IC50).
As to `CCOC(=O)/C=C/C(=O)N(CC(N)=O)NC(=O)[C@H](C)NC(=O)[C@@H](C)NC(=O)N1CCN(C(=O)OCc2ccccc2)CC1`, the IC50 on Legumain-like protease (read-out: IC50) was 0.14 nM.
For `CCOC(=O)/C=C/C(=O)N(CC(N)=O)NC(=O)[C@@H](NC(=O)[C@@H](C)NC(=O)OCc1ccccc1)[C@@H](C)CC`, the IC50 is 280 nM in assay [1] (read-out: IC50) and 0.52 nM at Legumain-like protease (read-out: IC50).
The corresponding values for `C[C@H](NC(=O)N1CCOCC1)C(=O)NN(CC(N)=O)C(=O)/C=C/C(=O)N1CCc2ccccc2C1` are 750 nM and 600 nM.
Take `C[C@H](NC(=O)[C@@H](C)NC(=O)N1CCOCC1)C(=O)NN(CC(N)=O)C(=O)/C=C/C(=O)N(Cc1cccc2ccccc12)Cc1cccc2ccccc12`: the half-maximal inhibitory concentration (IC50) in assay [1] (read-out: IC50) was 45 nM; at Legumain-like protease (read-out: IC50) it was 3.3 nM.
The corresponding values for `CCOC(=O)/C=C/C(=O)N(CC(N)=O)NC(=O)[C@@H](NC(=O)[C@@H](C)NC(=O)OCc1ccccc1)C(C)C` are 100 nM and 65 nM.
Regarding `C[C@H](NC(=O)N1CCOCC1)C(=O)NN(CC(N)=O)C(=O)Nc1cccc2ccccc12`, the IC50 result (in assay [1]; at Legumain-like protease) was “Not Active” in each case.
As to `C[C@H](NC(=O)N1CCOCC1)C(=O)NN(CC(N)=O)C(=O)/C=C/C(=O)NCc1ccco1`, the half-inhibitory concentration (IC50) entry (in assay [1]; at Legumain-like protease) was “Not Active” throughout.
Turning to `C[C@H](NC(=O)[C@@H](C)NC(=O)N1CCNCC1)C(=O)NN(CC(N)=O)C(=O)/C=C/C(=O)N(Cc1ccccc1)Cc1ccccc1`, the IC50 was 90 nM in assay [1] (read-out: IC50) and 31 nM on Legumain-like protease (read-out: IC50).
With `C[C@H](NC(=O)N1CCCCC1)C(=O)NN(CC(N)=O)C(=O)/C=C/C(=O)N1CCc2ccccc2C1`, the values for the 50% inhibitory concentration (IC50) (in assay [1] (read-out: IC50); at Legumain-like protease (read-out: IC50)) were 600 nM and 150 nM, respectively.
For the compound `C[C@H](NC(=O)N1CCCCC1)C(=O)NN(CC(N)=O)C(=O)Nc1ccccc1Oc1ccccc1`, the half-inhibitory concentration (IC50) entry (in assay [1]; at Legumain-like protease) was “Not Active” in each case.
Take `C[C@H](NC(=O)[C@@H](C)NC(=O)N1CCOCC1)C(=O)NN(CC(N)=O)C(=O)[C@H]1O[C@H]1C(=O)N(Cc1ccccc1)Cc1ccccc1`: the half-inhibitory concentration (IC50) result (in assay [1]; against Legumain-like protease) was “Not Active” in each case.
Turning to `C[C@H](NC(=O)N1CCOCC1)C(=O)NN(CC(N)=O)C(=O)/C=C/C(=O)NC1CC1`, the IC50 entry (in assay [1]; at Legumain-like protease) was “Not Active” throughout.
`C[C@H](NC(=O)[C@@H](C)NC(=O)N1CCN(C(=O)OC(C)(C)C)CC1)C(=O)NN(CC(N)=O)C(=O)/C=C/C(=O)N(C)Cc1cccc2ccccc12`: the IC50 stood at 58 nM in assay [1] (read-out: IC50) and 20 nM at Legumain-like protease (read-out: IC50).
For the compound `CC(C)[C@H](NC(=O)[C@@H](C)NC(=O)OCc1ccccc1)C(=O)NN(CC(N)=O)C(=O)/C=C/C(=O)N1CCCc2ccccc21`, the figures for the IC50 (in assay [1] (read-out: IC50); at Legumain-like protease (read-out: IC50)) were 138 nM and 13 nM, respectively.
The corresponding values for `CC(NC(=O)N1CCCCC1)C(=O)N[C@@H](C)C(=O)NN(CC(N)=O)C(=O)[C@H]1O[C@@H]1C(=O)NCc1cccc2ccccc12` (single isomer, unassigned) are 160 nM and 8.5 nM.
For `C[C@H](NC(=O)[C@@H](C)NC(=O)N1CCN(C(=O)OCc2ccccc2)CC1)C(=O)NN(CC(N)=O)C(=O)/C=C/C(=O)N(Cc1cccc2ccccc12)Cc1cccc2ccccc12`, in that order: 50 nM and 0.37 nM.
For `C[C@H](NC(=O)[C@@H](C)NC(=O)N1CCNCC1)C(=O)NN(CC(N)=O)C(=O)/C=C/C(=O)OCc1ccccc1`, in that order: 250 nM and 13 nM.
Turning to `CCOC(=O)/C=C/C(=O)N(CC(N)=O)NC(=O)[C@H](C)NC(=O)[C@@H](C)NC(=O)N1CCN(C(=O)OC(C)(C)C)CC1`, the IC50 in assay [1] (read-out: IC50) was found to be 80 nM; on Legumain-like protease (read-out: IC50) it was 8.5 nM.
The corresponding values for `COc1ccc(CNC(=O)/C=C/C(=O)N(CC(N)=O)NC(=O)[C@H](C)NC(=O)N2CCOCC2)cc1OC` are greater than 2000 nM and greater than 2000 nM.
For the compound `C[C@H](NC(=O)N1CCN(C(=O)OCc2ccccc2)CC1)C(=O)NN(CC(N)=O)C(=O)/C=C/C(=O)N1CCc2ccccc2C1`, the figures for the IC50 (in assay [1] (read-out: IC50); on Legumain-like protease (read-out: IC50)) were 750 nM and 800 nM, respectively.
Turning to `C[C@H](NC(=O)[C@@H](C)NC(=O)N1CCN(C(=O)OC(C)(C)C)CC1)C(=O)NN(CC(N)=O)C(=O)/C=C/C(=O)N(Cc1ccccc1)Cc1ccccc1`, the IC50 worked out at 45 nM in assay [1] (read-out: IC50) and 30 nM at Legumain-like protease (read-out: IC50).
For `CC(NC(=O)N1CCOCC1)C(=O)N[C@@H](C)C(=O)NN(CC(N)=O)C(=O)[C@H]1O[C@@H]1C(=O)N(Cc1ccccc1)Cc1ccccc1` (single isomer, unassigned), in that order: 90 nM and 1.7 nM.
Turning to `C[C@H](NC(=O)[C@H](C)NC(=O)N1CCOCC1)C(=O)NN(CC(N)=O)C(=O)OCc1ccccc1`, the IC50 entry (in assay [1]; against Legumain-like protease) was “Not Active” throughout.
Turning to `CC(C)(C)OC(=O)NN(CC(N)=O)C(=O)/C=C/C(=O)NCc1ccccc1`, the IC50 entry (in assay [1]; against Legumain-like protease) was “Not Active” in each case.
For `CC(NC(=O)N1CCN(C(=O)OC(C)(C)C)CC1)C(=O)N[C@@H](C)C(=O)NN(CC(N)=O)C(=O)[C@H]1O[C@@H]1C(=O)N(Cc1ccccc1)Cc1ccccc1` (single isomer, unassigned), the values for the IC50 (in assay [1] (read-out: IC50); at Legumain-like protease (read-out: IC50)) were 80 nM and 270 nM, respectively.
With `CC(C)(C)OC(=O)NN(CC(N)=O)C(=O)/C=C/C(=O)NCCCc1ccccc1`, the concentration for half-maximal inhibition (IC50) result (in assay [1]; against Legumain-like protease) was “Not Active” each time.
As for `CC(NC(=O)N1CCOCC1)C(=O)N[C@@H](C)C(=O)NN(CC(N)=O)C(=O)[C@H]1O[C@@H]1C(=O)NCc1cccc2ccccc12` (single isomer, unassigned), the half-inhibitory concentration (IC50) in assay [1] (read-out: IC50) is 60 nM; on Legumain-like protease (read-out: IC50) it was 6 nM.
On to `CCOC(=O)/C=C/C(=O)N(CC(N)=O)NC(=O)[C@H](C)NC(=O)[C@@H](C)NC(=O)N1CCCCC1`, for which the IC50 in assay [1] (read-out: IC50) is 80 nM; on Legumain-like protease (read-out: IC50), 15 nM.
For `C[C@H](NC(=O)[C@@H](C)NC(=O)N1CCN(C(=O)OC(C)(C)C)CC1)C(=O)NN(CC(N)=O)C(=O)/C=C/C(=O)OCc1ccccc1`, in that order: 45 nM and 7.5 nM.
For `C[C@H](NC(=O)[C@@H](C)NC(=O)N1CCN(C(=O)OC(C)(C)C)CC1)C(=O)NN(CC(N)=O)C(=O)/C=C/C(=O)N(Cc1cccc2ccccc12)Cc1cccc2ccccc12`, in that order: 68 nM and 5 nM.
Take `C=C/C=C(\C)CNC(=O)N(CC(N)=O)NC(=O)[C@H](C)NC(=O)N1CCN(C(=O)OCc2ccccc2)CC1`: the 50% inhibitory concentration (IC50) result (in assay [1]; at Legumain-like protease) was “Not Active” each time.
In the case of `C[C@H](NC(=O)[C@@H](C)NC(=O)N1CCNCC1)C(=O)NN(CC(N)=O)C(=O)/C=C/C(=O)N(C)Cc1cccc2ccccc12`, the 50% inhibitory concentration (IC50) in assay [1] (read-out: IC50) came to 40 nM; at Legumain-like protease (read-out: IC50), 3.8 nM.
For `C[C@H](NC(=O)[C@H](C)NC(=O)N1CCCCC1)C(=O)NN(CC(N)=O)C(=O)/C=C/C(=O)N(Cc1ccccc1)Cc1ccccc1`, in that order: 80 nM and 17 nM.
Turning to `C[C@H](NC(=O)N1CCOCC1)C(=O)NN(CC(N)=O)C(=O)/C=C/C(=O)NCCCc1ccccc1`, the IC50 in assay [1] (read-out: IC50) is greater than 2000 nM; against Legumain-like protease, “Not Active”.
Consider `CC(C)(C)OC(=O)NN(CC(N)=O)C(=O)/C=C/C(=O)NCC1CCCCC1`, for which the IC50 entry (in assay [1]; at Legumain-like protease) was “Not Active” in each case.
For the compound `C[C@H](NC(=O)[C@@H](C)NC(=O)N1CCOCC1)C(=O)NN(CC(N)=O)C(=O)/C=C/C(=O)N1CCc2ccccc2C1`, the IC50 amounted to 103 nM in assay [1] (read-out: IC50) and 65 nM at Legumain-like protease (read-out: IC50).
The corresponding values for `C[C@H](NC(=O)N1CCN(C(=O)OCc2ccccc2)CC1)C(=O)NN(CC(N)=O)C(=O)/C=C/C(=O)N1CCCc2ccccc21` are 750 nM and 850 nM.
For `C[C@H](NC(=O)[C@@H](C)NC(=O)N1CCNCC1)C(=O)NN(CC(N)=O)C(=O)/C=C/C(=O)N(Cc1cccc2ccccc12)Cc1cccc2ccccc12` (relative stereo), in that order: 70 nM and 2.6 nM.
The corresponding values for `CCOC(=O)/C=C/C(=O)N(CC(N)=O)NC(=O)[C@H](C)NC(=O)[C@@H](C)NC(=O)N1CCOCC1` are 101 nM and 0.23 nM.
In the case of `CCOC(=O)/C=C/C(=O)N(CC(N)=O)NC(=O)OC(C)(C)C`, the figures for the IC50 (in assay [1] (read-out: IC50); on Legumain-like protease (read-out: IC50)) were greater than 2000 nM and 750 nM, respectively.
